# Bioassay records deposited in PubChem by SRMLSC.
# HUVEC prolif 384: inhibitors of human endothelial cell proliferation; HUVEC proliferation, CellTiter-Glo luminescence, 72 h; active compounds read low; viability, % at 10 µM (by protocol); hit rate 1.1% among 86,000;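 active = viability at or below 30%; inactive = viability above 30%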;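 note: 100% = median luminescence of DMSO-only cell control wells on each plate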
# HCT116 bCat-KO: beta-catenin-lacking colon tumor cell growth suppression | HCT116 beta-catenin knockout viability, CellTiter-Glo, 60 h; active compounds read low | viability, % at 10 µM | hit rate 1.5% among 140,000;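 active = viability at or under a set limit, the compound median less 4 SD, cut at about 6% in these data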;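 note: 0% = Hyamine 1622 control at 20 µM and 100% = untreated cell control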
# H69AR inhibit: growth inhibitors of human H69AR lung tumor cells. viability, % at 10 µM. H69AR lung tumor viability, ATP luminescence, 72 h; active compounds read low. AID 598. hit rate 6% among 85,000;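 active = viability at or below 40%; inactive = viability above 40%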;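 note: multidrug resistant small cell line overexpressing MRP-1 efflux transporter; 100% = mean luminescence of untreated control wells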
# HCT116 PTEN-null: growth suppressors of cells with PTEN tumor suppressor deletion; HCT116 PTEN-null viability, CellTiter-Glo, 60 h; active compounds read low; viability, % at 10 µM; hit rate 1.2% among 140,000; AID 827;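 active = viability at or below a set limit, 4 SD under the median of all tested compounds, cut at about 3.7% in these data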;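 note: PTEN knockout HCT116 line with beta catenin targeted HCT116 as companion control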
# Fibroblast inh: blocks proliferation of human lung fibroblasts; hit rate 1.1% among 85,000; viability, % at 10 µM; AID 719; LL 47 human lung fibroblast viability, ATP luminescence; active compounds read low;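 active = viability at or below 50% in the single dose screen; inactive = viability above 50%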;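 note: compound exposure lasted 72 h before the ATP readout; 100% = median luminescence of untreated cell-only wells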
#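 Material: human lung fibroblast line LL 47, low passage; Evaluation: viability percentage against median untreated-cell control; Buffer or medium: 15% FBS in IMEM; Incubation: 72 h compound exposure at 37 °C after overnight plating; Dosing: 0.1% DMSO in all compound wells; Measured by: CellTiter-Glo luminescence.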
# * = called active by the depositor; nt = no result given. Shown is part of a subset that was picked to be rich in hits.
SMILES,HUVEC prolif 384,HCT116 bCat-KO,H69AR inhibit,HCT116 PTEN-null,Fibroblast inh
Cc1ccc(O)c(C(=O)c2cnc3c(c2)CN(C)C(=O)N3)c1,nt,47.2,nt,43.9,nt
CCCCC(CCCC)=N/N=C/c1c(O)n(CC)c2cc(C3=NNC(=O)CC3)ccc12,100.3,39.3,33.3*,30.9,78.0
COc1ccccc1/C=C/C(=O)NCC(=O)N/N=C/c1cc(Br)ccc1OC,72.5,58.8,18.6*,53.5,80.2
COc1cc(/C=C(\C#N)C(N)=O)ccc1OS(=O)(=O)c1ccc(C)cc1,nt,34.0,nt,46.7,nt
COc1ccc(-c2cc(C(F)(F)F)n3ncc(C(=O)NCC4CCCO4)c3n2)cc1 (stereo not drawn),99.0,71.6,20.4*,61.3,97.5
O=C(NCc1ccco1)c1cnn2c(C(F)F)cc(-c3ccccc3)nc12,96.8,86.3,60.9,86.0,91.8
CCCOc1ccc(NC(=O)CC2C(=O)N(C)C(=S)N2Cc2cccs2)cc1 (stereo not drawn),nt,72.2,nt,80.7,nt
N#Cc1nc(COc2ccccc2)oc1NCCN1CCOCC1,nt,101.8,nt,88.0,nt
CN(C)S(=O)(=O)c1ccc2[nH]cc(/C=C/c3nc4ccccc4c(=O)n3-c3ccccc3)c2c1,57.0,45.1,36.5*,60.0,73.0
CCCCSc1nc2c(cnn2-c2ccc(Cl)cc2)c(=O)[nH]1,86.7,97.0,50.8,78.2,88.5
Nc1cc(C(=O)N2CCCC2)cc(C(=O)N2CCCC2)c1,95.1,86.0,96.8,82.5,92.7
COc1ccc2c(c1)CCc1c(C(=O)Nc3ccn(Cc4ccc(C)cc4)n3)noc1-2,37.7,29.8,10.4*,46.9,93.3
COc1ccc(S(=O)(=O)N(C(C)=O)c2ccc(OC(C)=O)c3ccccc23)cc1[N+](=O)[O-],nt,2.0*,nt,2.8*,nt
CCN(CC)P1(=O)OC(c2cc(OC)c(OC)c(OC)c2)=Nc2c1c(C)nn2-c1ccccc1 (stereo not drawn),89.4,92.8,28.1*,101.3,83.2
COC(=O)c1cc(=O)n(Cc2ccc3c(c2)OCO3)c(=Nc2ccc(F)cc2)s1,60.2,27.0,7.9*,15.5,85.3
O=C(/C=C/c1cccc([N+](=O)[O-])c1)Nc1cccc(NC(=O)c2cccs2)c1,nt,64.6,nt,54.4,nt
CCN(CC(O)Cn1c2ccccc2c2ccccc21)S(=O)(=O)c1ccc(F)cc1 (stereo not drawn),81.1,74.8,17.9*,78.7,95.2
O=C(OCC#CCSc1nnc(-c2ccc([N+](=O)[O-])cc2)o1)c1cccs1,90.9,79.5,36.6*,89.3,98.0
N#CCSc1nc2ccccc2c(=O)n1CCC(=O)NCCc1ccccc1,89.7,95.4,96.2,103.4,99.6
Cc1cc(C(=O)CSc2nc3ccccc3c(=O)n2C)c(C)n1Cc1ccc2c(c1)OCO2,23.9*,7.4,24.9*,15.1,80.9
CCN(CC)c1ccc(NC(=O)c2cc(OC)cc(OC)c2)c(C)c1,33.2,11.6,24.7*,12.3,55.7
Cc1cc(NC(=O)CSc2nc3c(c(=O)n2CCc2ccccc2)SC(C)C3)no1 (stereo not drawn),83.7,89.5,73.4,94.6,75.4
CCOC(=O)CC(=O)CSc1nc2ccc(C)cc2cc1C#N,100.1,30.8,3.2*,24.8,96.2
Cc1cc(NCCN2CCOCC2)n2nc(C)c(-c3ccc(Cl)cc3)c2n1,47.6,37.1,12.0*,28.0,74.1
CCOC(=O)c1ccc(NC(=O)C2CCCN(S(=O)(=O)c3ccc(F)cc3)C2)cc1 (stereo not drawn),74.0,9.2,19.5*,14.2,94.3
SMILES,HUVEC prolif 384,HCT116 bCat-KO,H69AR inhibit,HCT116 PTEN-null,Fibroblast inh
Cc1ccccc1C(=O)c1cccn1CC(=O)NCCN1CCN(c2cccc(C)c2C)CC1,6.1*,4.3*,5.2*,7.3,73.0
Nc1c(C(=O)NCc2ccc(F)cc2)c2nc3ccccc3nc2n1CCCN1CCOCC1,5.1*,1.3*,1.2*,1.0*,68.3
c1csc(-c2noc(COc3ccc4c(c3)CCCC4)n2)c1,116.8,90.7,63.2,102.0,103.8
COC(=O)CSc1ccccc1C(=O)OC,89.7,124.1,93.8,102.8,91.6
CC(=O)Nc1ccccc1-c1nc2ccccc2nc1OCC(=O)c1ccc2ccccc2c1,nt,78.7,nt,30.1,nt
O=C(NCC1CC1)[C@@H]1C[C@H]1[C@@H](NP(=O)(c1ccccc1)c1ccccc1)c1ccccc1,nt,0.2*,nt,0.1*,nt
O=C(Nc1cccc(Cl)c1)Nc1nnc(CSCCOc2ccc(Cl)cc2)s1,nt,4.2*,nt,5.6,nt
Fc1ccc2c(Cl)c(-c3nnc(-c4cccs4)o3)sc2c1,51.1,95.5,11.6*,67.9,24.1*
COc1ccc(N(C)C2=NS(=O)(=O)c3ccccc32)cc1,59.2,22.6,17.4*,23.8,65.8
NS(=O)(=O)c1cc2c(cc1Cl)NC=NS2(=O)=O,103.4,100.9,99.9,92.5,99.0
O=S(=O)(Nc1cccc2c1ccc1cccn12)c1cccs1,83.1,51.9,109.5,48.6,92.0
COc1ccc(N2CCN(C(=O)CC3NC4CCCCC4NC3=O)CC2)cc1 (stereo not drawn),nt,98.1,nt,92.8,nt
Cc1ccc(C(=O)NC(N2CCCC2)C(Cl)(Cl)Cl)cc1 (stereo not drawn),nt,100.9,nt,92.2,nt
Cc1ccccc1N=C(NOCc1ccc(Cl)cc1Cl)c1nonc1N,85.5,68.5,9.2*,65.2,78.5
Cc1ccc(OCC(O)Cn2c(=N)n(CCN3CCOCC3)c3ccccc32)cc1 (stereo not drawn),85.7,58.8,74.2,61.6,90.9
O=c1cc(Nc2ccc3c(c2)OCCO3)[nH]c(=O)n1Cc1ccc(F)cc1,85.3,90.6,96.3,85.9,93.6
O=C(/C=C/c1cccc([N+](=O)[O-])c1)NC(=S)Nc1cccc(NC(=O)c2ccccc2Cl)c1,nt,11.3,nt,2.8*,nt
CC(C)(C)[C@]1(O)CCN2C[C@H]3c4ccccc4CCc4cccc(c43)[C@@H]2C1,nt,62.3,nt,59.8,nt
Cc1ccc(N2CCN(CCc3nc4cc(NC(=O)c5ccco5)ccc4n3C)CC2)cc1,95.6,64.7,6.6*,66.2,97.2
CCCn1c(=NC(=O)c2ccc3c(c2)OCO3)c(C#N)cc2c(=O)n3cccc(C)c3nc21,79.0,nt,37.7*,nt,82.5
CCOc1ccccc1C1CC(=O)NC2=C1C(=O)CCC2 (stereo not drawn),64.5,28.8,23.4*,28.5,81.3
CC(=Nc1cccc(C)c1)c1sc2ccccc2c1O,86.5,83.6,43.7,87.4,109.4
O=C(CC1SCCNC1=O)Nc1cc(Cl)cc(Cl)c1 (stereo not drawn),88.4,95.5,87.6,96.7,47.4*
Cc1nn(-c2ccc(F)cc2)c(C)c1NS(=O)(=O)c1ccc(Cl)cc1,29.7*,80.3,75.0,83.9,87.5
CCCNC(=O)c1c(N)n(-c2ccc3c(c2)OCO3)c2nc3ccccc3nc12,46.1,19.9,8.6*,36.4,7.6*
O=c1c2cc3ccccc3n2cnn1Cc1ccccc1F,78.7,56.3,17.1*,40.5,77.3
O=C(COc1ccccc1)N1CCN(c2ncnc3c2cnn3-c2ccccc2)CC1,114.7,84.9,40.0*,83.2,96.5
Cc1ccccc1N1C(=O)C(Oc2ccc(Cl)cc2)C1CNC(C)(C)C (stereo not drawn),nt,61.4,nt,57.9,nt
